We go through two substances from ChEMBL document CHEMBL3826940, “Amphipathicity Determines Different Cytotoxic Mechanisms of Lysine- or Arginine-Rich Cationic Hydrophobic Peptides in Cancer Cells” (J Med Chem, 2016).

Series [1] can be described thus: Cytotoxicity against human 293T cells assessed as cell viability after 24 hrs by MTT assay. It is filed as cell-based, HEK-293T. An outline of the steps: (§1)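 MTT viability assay. Cells were seeded at 1 × 10^4 cells/well in complete medium and grown 24 h. Medium was replaced with fresh medium containing peptide over a concentration series and incubated 24 h. MTT (5 mg/mL) was added for 4 h, formazan was dissolved in DMSO, and A490 was read. IC50 was derived from mean ± SD of three independent experiments.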
(Tetrazolium assays rely on reduction of a dye to a coloured formazan, in cell work by metabolically active cells.)

The test system of the next series is MCF7. As to the kind of experiment: Cytotoxicity against human MCF7 cells assessed as cell viability after 24 hrs by MTT assay. The series is classed as functional, cell-based. An outline of the steps:
as §1

Series [2] has as its system HeLa. Description: Cytotoxicity against human HeLa cells assessed as cell viability after 24 hrs by MTT assay. The series is classed as functional, cell-based. An outline of the steps: as §1
A short description of series [3]: Hemolytic activity in mouse RBC at 0.39 to 50 uM after 1 hr. The series is classed as ADME, cell-based. Conditions: erythrocyte. In a few lines: (§2)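 Heparinized fresh mouse blood: RBCs were washed three times in 0.9% saline and diluted to 4.0 × 10^8 cells/mL. Peptides at various concentrations were incubated with the RBCs 1 h at 37 °C. After centrifugation at 1000 rpm for 10 min, supernatant absorbance was read at 540 nm, with 1% Triton X-100 set as 100% hemolysis.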

In a further series the test system is HUVEC. As to the kind of experiment: Cytotoxicity against HUVEC assessed as cell viability after 24 hrs by MTT assay. The series is classed as cell-based, Homo sapiens. An outline of the steps:
as §1

Another series concerns A549. Description: Cytotoxicity against human A549 cells assessed as cell viability after 24 hrs by MTT assay. The series is classed as functional, cell-based. An outline of the steps: as §1
A short description of series [4]: Cytotoxicity against HLF assessed as cell viability after 24 hrs by MTT assay. Also noted: species or system Homo sapiens. In a few lines: as §1
The nature of series [5]: Drug uptake in plasma membrane of human HeLa cells at 5 uM after 2 to 30 mins using iridium dye labeled compound by confocal microscopic method. It is filed as ADME, cell-based. An outline of the steps: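 Peptides were labelled at the N-terminal His with [Ir(ppy)2(H2O)2]OTf: 200 μM each, mixed 1:1 in PBS, 2 h at 37 °C in the dark. HeLa cells (1 × 10^5 per dish, grown 24 h) were exposed to 5 μM labelled peptide. Live-cell confocal images were taken at 0, 5 and 15 min (excitation 403 nm, emission 500–560 nm).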

For series [6], the system named is HeLa. Description: Cytotoxicity against human HeLa cells assessed as cell mortality at 5 uM after 5 mins by MTT assay. It is filed as functional, cell-based.
Series [7] in a line: Hemolytic activity in mouse RBC after 1 hr. It is filed as ADME, cell-based, Erythrocyte. Conditions: red blood cells. In a few lines: as §2
Series [8] concerns HeLa. As to the kind of experiment: Induction of morphological changes in human HeLa cells assessed as membrane fragmentation at 5 uM after 30 mins by microscopic method. The series is classed as functional, cell-based. In a few lines: (§3)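 HeLa cells were co-incubated with 5 μM peptide for 30 min. Morphology was then examined under the microscope.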
Series [9] has as its system HeLa. As to the kind of experiment: Induction of morphological changes in human HeLa cells assessed as membrane leakage at 5 uM after 30 mins by microscopic method. The series is classed as functional, cell-based. An outline of the steps:
as §3

Series [10] concerns HeLa. As to the kind of experiment: Induction of apoptosis in human HeLa cells assessed as caspase-3 activation at 5 uM measured up to 4 hrs by caspase-glo assay. The series is classed as functional, cell-based. An outline of the steps:
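Cells in 96-well plates were exposed to 5 μM peptide for 5, 10, 15 or 30 min, or 1, 2, 3 or 4 h. Caspase-Glo 3/7 reagent was added, the plate shaken 30 s and incubated 2 h at room temperature, and luminescence was read.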

In series [11] the test system is HeLa. Description: Cytotoxicity against human HeLa cells assessed as cell mortality at 5 uM after 5 mins by Hoechst 33342/propidium iodide staining-based assay. The series is classed as functional. An outline of the steps:
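HeLa cells treated with 5 μM peptide were co-stained with Hoechst 33342 (stains all nuclei) and propidium iodide (stains only membrane-compromised cells). Fluorescence imaging was done at time points up to 30 min.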

In series [12] the test system is HeLa. Description: Cytotoxicity against human HeLa cells assessed as lethality at 5 uM at 0 degC after 30 mins by MTT assay. The series is classed as functional, cell-based. An outline of the steps: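 HeLa cells were incubated with peptide over a range of concentrations at 0 or 37 °C for 30 min. Lethality was then measured by MTT, with A490 read after DMSO solubilization.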

pIC50: −log10 of the molar value. Activity calls are given as the source filed them. The calls are words filed in the database; no cut-off is given here.

Take H-HGGKLLKLLKKLLKLLK-NH2: the Activity result was “Toxic” in series [1] (human, hek-293t); “Toxic” in series [3]; “Toxic” in the series with HUVEC (human, huvec); “Toxic” in series [4] (human, hlf). In addition, the result in the series with MCF7 and in the series on A549 was Active. Further, the negative logarithm of the IC50 (pIC50) in the series with HeLa [2] was 5.48.
On to H-HGGRLLRLLRRLLRLLR-NH2, for which, in series [5], the Drug uptake entry is given as “Active”. The result with HeLa [6], with HeLa [8], with HeLa [9], in the series with HeLa [11] and in the series on HeLa [12] was Active. Besides, the negative-log IC50 (pIC50) in [1] (Homo sapiens, HEK-293T) was 5.02; with MCF7 (MCF7, 24 h), 5.60; in the series with HeLa [2], 5.43; in the series on HUVEC (Homo sapiens, HUVEC), 5.08; with A549 (A549, 24 h) it was 5.37; in [4] (Homo sapiens, HLF), 5.20. The HC50 at 1 h in [7] is 2900 nM. For the same substance, the result in the series with HeLa [10] was inactive.

A word on the pIC50: it is −log10 of the IC50, conventionally taken in molar units. As usually defined, the HC50 is the concentration giving 50% haemolysis. Read a low HC50 as stronger haemolysis.
